Source: ChEMBL document CHEMBL2150998, “Antibiotic and antimalarial quinones from fungus-growing ant-associated Pseudonocardia sp” (J Nat Prod, 2012)
pIC50: −log10 of the molar value. Converted amounts (≈) assume the structure as drawn.

Tests used:
HepG2 = test: Cytotoxicity against human HepG2 cells after 2 days by CellTiter-Glo assay; format: cell-based; conditions: HepG2, 48 h
Method in brief: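 HepG2 hepatoma cells were kept in DMEM with 10% FBS and 1% antibiotic–antimycotic (37 °C, 5% CO2). 15 000 cells/well were exposed in triplicate to compounds at 0–50 μg/mL with 1% DMSO final, 2 days at 37 °C. Viability was read by CellTiter-Glo luminescence. IC50 came from a standard inhibition dose–response fit, mean of two independent experiments.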

Saccharomyces cerevisiae = test: Antifungal activity against Saccharomyces cerevisiae after 24 hrs; format: functional
Method in brief: (§1)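 Overnight cultures at 30 °C in LB (E. coli, B. subtilis) or YPD (C. albicans, S. cerevisiae) were diluted to OD600 0.01. Compounds came from 5 mg/mL DMSO stocks, 2-fold serially diluted, at final 50 to 0.1 μg/mL. Growth ran 24 h at 30 °C with OD600 read-out. MIC was the lowest concentration giving <5% of maximum OD600. Assays were run in duplicate, with dynemicin A as positive control.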

Escherichia coli = test: Antibacterial activity against Escherichia coli K12 after 24 hrs; format: functional; conditions: K-12, 24 h; method in brief: as §1
Candida albicans = test: Antifungal activity against Candida albicans after 24 hrs; format: functional; method in brief: as §1
Bacillus subtilis = test: Antibacterial activity against Bacillus subtilis 3610 after 24 hrs; format: functional; conditions: subsp. subtilis str. NCIB 3610, 24 h; method in brief: as §1
Plasmodium berghei = test: Antiplasmodial activity against luciferase-expressing sporozoite of Plasmodium berghei ANKA infected in human HepG2 cells assessed as reduction of parasite load after 2 days; format: functional, organism-based; conditions: HepG2, 48 h
Method in brief: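 HepG2 cells (15 000/well, 384-well) were infected with 4000 luciferase-expressing P. berghei ANKA sporozoites, taken from infected Anopheles stephensi, with compounds in triplicate. Final DMSO was 1%, compounds 0–50 μg/mL, 2 days at 37 °C. Parasite load was read by Bright-Glo luminescence. IC50 came from a standard inhibition dose–response fit, mean of two independent experiments. Atovaquone was the positive control.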

SMILES | MIC (Saccharomyces cerevisiae) [µg/mL] | MIC (Escherichia coli) [µg/mL] | MIC (Candida albicans) [µg/mL] | MIC (Bacillus subtilis) [µg/mL] | pIC50 (Plasmodium berghei) | pIC50 (HepG2)
COc1cccc2c1C(=O)c1ccc3cc(C)cc(O[C@@H]4O[C@H](C(=O)O)[C@@H](O)[C@H](O)[C@H]4O)c3c1C2O (relative stereo) | > 50 | > 50 | > 50 | > 50 | 4.42 | < 4.00
COC1=C(C(=O)O)[C@H](C)[C@@]23O[C@]24c2cc(O)c5c(c2N[C@H]3C#C/C=C\C#C[C@H]14)C(=O)c1c(O)ccc(O)c1C5=O [DYNEMICIN A] | 0.156 (≈ 0.29 µM) | 0.313 (≈ 0.582 µM) | 0.156 (≈ 0.29 µM) | 0.00016 (≈ 0.000298 µM) |  | 
COc1cccc2c1C(=O)c1ccc3cc(C)cc(O[C@@H]4O[C@H](C(=O)O)[C@@H](O)[C@H](O)[C@H]4O)c3c1C2=O [PSEUDONOCARDONE B] | > 50 | > 50 | > 50 | > 50 | 4.30 | < 4.00
COc1cccc2c1C(=O)c1ccc3cc(C)c(O[C@@H]4O[C@H](C(=O)O)[C@@H](O)[C@H](O)[C@H]4O)c(O)c3c1C2=O [PSEUDONOCARDONE C] | > 50 | > 50 | > 50 | > 50 | < 4.00 | < 4.00

More lines, main results first:

MIC (Saccharomyces cerevisiae) [µg/mL] | MIC (Escherichia coli) [µg/mL] | MIC (Candida albicans) [µg/mL] | MIC (Bacillus subtilis) [µg/mL] | pIC50 (Plasmodium berghei) | SMILES | pIC50 (HepG2)
> 50 | > 50 | > 50 | 25 (≈ 74.3 µM) | 4.73 | COc1cccc2c1C(=O)c1ccc3c(c1C2=O)C(=O)C[C@](C)(O)C3 | < 4.00
> 50 | > 50 | > 50 | 3.13 (≈ 9.83 µM) | 5.52 | COc1cccc2c1C(=O)c1ccc3cc(C)cc(O)c3c1C2=O | 4.44
